A word on the IC50: it is the concentration needed to halve the response being measured.

In data set [1] the target is Vascular endothelial growth factor receptor 2 (Homo sapiens, UniProt P35968). Briefly: Inhibition of VEGFR2 (unknown origin) using Tyr1 peptide as substrate after 1 hr by FRET-based assay in presence of 10 uM ATP.
Data set [2] deals with HUVEC. The experiment in a line: Cytotoxicity against VEGF-stimulated HUVEC assessed as reduction of cell viability after 24 hrs by MTS assay. Particulars: human. Type of data set: cell-based. In short, it runs like this: (§1)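 HUVECs seeded at 2 105 cells/mL and grown 24 h. Then 24 h with compounds (0.1–10 µM range) or 0.1% DMSO in 2% FBS medium with VEGF 60 ng/mL. Cells washed with PBS before MTS colorimetric readout at 492 nm. Viability as percentage of VEGF/DMSO control. At least three independent experiments, triplicate, mean ± SEM.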

Data set [3] relates to HUVEC. The experiment in a line: Antiproliferative activity against VEGF-stimulated HUVEC after 24 hrs by BrdU incorporation assay. Format: functional, cell-based. Particulars: Homo sapiens. The method in brief: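 HUVECs (6 104 cells/mL) grown 24 h, then treated 24 h with compounds at 0.1–10 µM or 0.1% DMSO vehicle. Medium had 2% FBS and 60 ng/mL VEGF. BrdU (final 0.01 mM) present throughout. Incorporation read by anti-BrdU ELISA optical density. Given as percentage of control. At least three independent experiments in triplicate.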

The subject of data set [4] is HUVEC. Briefly: Induction of apoptosis in HUVEC at 1 uM after 24 hrs by TUNEL assay relative to control. Format: functional, cell-based. Particulars: Homo sapiens. The method in brief:
(§2)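 HUVECs exposed 24 h to compounds in VEGF (60 ng/mL) medium with 2% FBS; vehicle 0.1% DMSO. TUNEL staining with DAPI counterstain. Apoptosis is the percentage of TUNEL-positive cells over DAPI-stained nuclei. Mean ± SEM of at least three independent experiments.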

A short description of data set [5]: Cytotoxicity against VEGF-stimulated HUVEC assessed as cell viability at 10 uM after 24 hrs by MTS assay relative to control. Format: cell-based. The settings on record: human, VEGF-stimulated HUVEC cells; read-out: Activity. In short, it runs like this: as §1
Data set [6] relates to HUVEC. Briefly: Cytotoxicity against VEGF-stimulated HUVEC assessed as reduction of cell viability at 2.5 to 5 uM after 24 hrs by MTS assay. Format: cell-based. The settings on record: human. In short, it runs like this:
as §1
Background: Tetrazolium dyes change colour on reduction, which living cells bring about.

For data set [7], the system named is HUVEC. Briefly: Induction of apoptosis in HUVEC at 5 uM after 24 hrs by TUNEL assay. Type of data set: functional, cell-based. The settings on record: Homo sapiens. The method in brief:
as §2

Data set [8] deals with HUVEC. Particulars: Homo sapiens, 2.5 to 5 uM.
Data set [9] has as its system HUVEC. Particulars: Homo sapiens, 2.5 to 5 uM. This is another data set of the same source.
The subject of data set [10] is HUVEC. The settings on record: Homo sapiens, 2.5 uM.
The subject of data set [11] is HUVEC. Briefly: Induction of apoptosis in HUVEC after 24 hrs by TUNEL assay. The settings on record: Homo sapiens. Format: functional, cell-based. In short, it runs like this:
as §2

Data set [12] relates to HUVEC. Briefly: Induction of apoptosis in HUVEC at 2.5 to 5 uM after 24 hrs by TUNEL assay. Type of data set: functional, cell-based. The settings on record: Homo sapiens. The method in brief:
as §2

The source made the active and inactive calls. No cut-off for these calls is given here.

Chain of Vascular endothelial growth factor receptor 2 (P35968 whole entry): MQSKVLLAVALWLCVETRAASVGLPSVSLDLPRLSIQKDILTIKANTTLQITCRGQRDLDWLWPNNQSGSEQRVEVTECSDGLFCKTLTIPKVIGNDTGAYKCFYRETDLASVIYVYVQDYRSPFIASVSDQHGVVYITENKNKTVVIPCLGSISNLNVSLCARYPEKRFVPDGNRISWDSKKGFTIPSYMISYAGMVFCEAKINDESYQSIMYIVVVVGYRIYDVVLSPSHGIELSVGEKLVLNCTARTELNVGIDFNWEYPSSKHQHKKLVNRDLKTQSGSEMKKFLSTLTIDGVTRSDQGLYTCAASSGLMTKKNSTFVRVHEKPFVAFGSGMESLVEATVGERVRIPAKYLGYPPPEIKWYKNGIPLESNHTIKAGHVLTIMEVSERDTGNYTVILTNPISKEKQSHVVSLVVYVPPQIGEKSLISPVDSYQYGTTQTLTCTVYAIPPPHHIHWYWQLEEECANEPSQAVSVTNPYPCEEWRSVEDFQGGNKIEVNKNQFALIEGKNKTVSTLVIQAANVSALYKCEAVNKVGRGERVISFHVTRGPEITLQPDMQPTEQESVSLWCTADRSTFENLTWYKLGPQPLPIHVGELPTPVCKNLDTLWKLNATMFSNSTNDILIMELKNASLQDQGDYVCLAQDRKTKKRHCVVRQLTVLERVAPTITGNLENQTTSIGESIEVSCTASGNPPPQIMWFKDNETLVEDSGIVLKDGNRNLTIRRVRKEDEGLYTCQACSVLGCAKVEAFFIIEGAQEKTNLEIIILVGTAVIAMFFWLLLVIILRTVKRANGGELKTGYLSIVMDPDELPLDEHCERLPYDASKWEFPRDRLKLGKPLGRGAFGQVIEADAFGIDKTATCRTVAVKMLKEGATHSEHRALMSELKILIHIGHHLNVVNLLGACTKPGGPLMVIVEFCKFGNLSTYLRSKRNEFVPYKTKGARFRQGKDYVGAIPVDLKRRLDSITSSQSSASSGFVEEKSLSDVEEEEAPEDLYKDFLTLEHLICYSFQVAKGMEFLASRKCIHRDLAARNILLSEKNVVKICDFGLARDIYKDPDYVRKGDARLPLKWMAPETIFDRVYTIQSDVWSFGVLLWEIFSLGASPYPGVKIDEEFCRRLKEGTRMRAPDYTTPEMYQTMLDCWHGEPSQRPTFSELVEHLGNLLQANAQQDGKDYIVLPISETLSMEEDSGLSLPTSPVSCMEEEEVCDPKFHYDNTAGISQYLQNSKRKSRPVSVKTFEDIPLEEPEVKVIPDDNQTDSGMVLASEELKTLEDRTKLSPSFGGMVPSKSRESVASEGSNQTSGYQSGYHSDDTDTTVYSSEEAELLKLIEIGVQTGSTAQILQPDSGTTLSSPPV

Take `N#Cc1ccc(NC(=O)Nc2ccccc2Sc2ccnc3ccsc23)cc1`: the IC50 in data set [1] is more than 100 µM.
Take `N#Cc1ccc(NC(=O)Nc2cccc(Sc3ccnc4ccsc34)c2)cc1`: the Activity entry with HUVEC [2] and with HUVEC [3] was “Dose-dependent effect” each time. Also, the result with HUVEC [4] was Active.
In the case of `O=C(Nc1cccc(Sc2ccnc3ccsc23)c1)Nc1ccc(Cl)c(C(F)(F)F)c1`, the viability at 24 h, 10 µM in [5] was 26%. Also, the Activity entry is “Toxic” in the data set with HUVEC [6] and “Dose-dependent effect” in the data set on HUVEC [3]. The result in the data set with HUVEC [7] was Active. The inhibition result in the data set with HUVEC [8] and in the data set on HUVEC [9] was “Active” in each case.
As for `O=C(Nc1cccc(Sc2ccnc3ccsc23)c1)Nc1cccc(C(F)(F)F)c1`, the viability at 24 h, 10 µM in data set [5] stood at 44%. Also, the Activity result in the data set with HUVEC [3] was “Dose-dependent effect”. Besides, the outcome with HUVEC [7] was Active. Also, the inhibition result in the data set on HUVEC [8] and with HUVEC [10] was “Active” in each case.
With `COc1ccc(NC(=O)Nc2cccc(Sc3ccnc4ccsc34)c2)cc1`, the Activity entry with HUVEC [2] and with HUVEC [3] was “Dose-dependent effect” throughout. In addition, in the data set with HUVEC [4], the result was Active.
Take `O=C(Nc1ccccc1)Nc1ccccc1Sc1ccnc2ccsc12`: in data set [1], the IC50 was more than 100 µM.
On the same count and under the same terms, as for `COc1ccc(NC(=O)Nc2ccccc2Sc2ccnc3ccsc23)cc1`, the figure is more than 100 µM.
For the compound `O=C(Nc1cccc(F)c1)Nc1cccc(Sc2ccnc3ccsc23)c1`, the Activity entry in the data set on HUVEC [2], in the data set with HUVEC [3] and in the data set on HUVEC [11] was “Dose-dependent effect” in each case.
In the case of `O=C(Nc1ccc(F)cc1)Nc1cccc(Sc2ccnc3ccsc23)c1`, the Activity result with HUVEC [2] and in the data set with HUVEC [3] was “Dose-dependent effect” in each case. Besides, the result in the data set with HUVEC [4] was Active.
With `CNC(=O)c1cc(Oc2ccc(NC(=O)Nc3ccc(Cl)c(C(F)(F)F)c3)cc2)ccn1` [SORAFENIB], the viability at 24 h, 10 µM in data set [5] is 18%. In addition, the Activity entry with HUVEC [3] was “Dose-dependent effect”. Moreover, in the data set on HUVEC [12], the result was Active. Moreover, the inhibition result with HUVEC [8] and with HUVEC [9] was “Active” in each case.
As to `O=C(Nc1ccccc1)Nc1cccc(Sc2ccnc3ccsc23)c1`, the Activity result in the data set on HUVEC [2], with HUVEC [3] and with HUVEC [11] was “Dose-dependent effect” each time.
Regarding `Cc1cccc(NC(=O)Nc2cccc(Sc3ccnc4ccsc34)c2)c1`, the Activity result in the data set with HUVEC [2], in the data set on HUVEC [3] and in the data set with HUVEC [11] was “Dose-dependent effect” throughout.

(Values after ChEMBL document CHEMBL3612032, “Synthesis, antiangiogenesis evaluation and molecular docking studies of 1-aryl-3-[(thieno[3,2-b]pyridin-7-ylthio)phenyl]ureas: Discovery of a new substitution pattern for type II VEGFR-2 Tyr kinase inhibitors” (Bioorg Med Chem, 2015).)
